For test [1], the system named is CEM-SS cells (Homo sapiens). Briefly: In vitro inhibition of CEM-SS cell growth by 50 %.
Test [2] concerns Human immunodeficiency virus 1. Put plainly: Differential selectivity measured as the ratio of CEM-SS cell growth IC50 vs HIV plaque formation IC50. The class given is functional. In outline:
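Selectivity index taken as CEM-SS growth IC50 (48 h suspension culture, [3H]thymidine uptake) divided by HIV-1 syncytial plaque IC50 (day-5 plaque count in CEM-SS monolayers, 60–90 PFU). Both IC50s come from twofold dilutions over 0.03–20.0 μM.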

For test [3], the system named is Human immunodeficiency virus 1. Briefly: In vitro inhibition of HIV-1 plaque formation. The class given is functional, organism-based. The essentials:
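HIV-1 syncytial plaque assay. CEM-SS cells in log phase, washed in PBS, 50 000 per well in serum-free RPMI-1640 on poly-L-lysine-coated wells, 30 min at 37 °C, 5% CO2. Inoculated with HIV-1 (60–90 PFU). After 60 min, overlay with or without compound at serial twofold dilutions, 0.03–20.0 μM. Second overlay on day 3. Plaques counted on day 5 to give IC50. Mean ± SD, n ≥ 3, or a single experiment.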

Where only a bound is given, the exact number is not on record here.

For the compound `CCCCCCCCCCCCCCCCCCCC(=O)NCC(COP(=O)([O-])OCC[N+](C)(C)C)OCC` (stereo not drawn), the figures for the IC50 in test [1] and in test [3] were 4.7 µM and 0.16 µM, respectively. Also, in test [2], the Ratio worked out at 29.4.
Taken in the same sequence, the figures for `CCCCCCCCCCCCCCCCCCNC(=O)NCC(COP(=O)([O-])OCC[N+](C)(C)C)OCC` (stereo not drawn) were 7.7 µM, 0.57 µM and 13.5.
Consider `CCCCCCCCCCCCCCCCCC(=O)NCC(COP(=O)([O-])OCC[N+](C)(C)C)OCC` (stereo not drawn), for which the IC50 was determined as 13.5 µM in test [1] and 0.16 µM in test [3]. For the same compound, the Ratio in test [2] is recorded as 84.4.
On to `Cc1cn([C@H]2C[C@H](N=[N+]=[N-])[C@@H](CO)O2)c(=O)[nH]c1=O` [ZIDOVUDINE], for which, in test [1], the IC50 was 5.6 µM.
`CCCCCCCCCCCCCCCCSCC(C[N+](C)(C)CCO)OCC.[Br-]` (stereo not drawn): the IC50 stood at 5.1 µM in test [1] and 0.63 µM in test [3]. Also, the Ratio in test [2] is 8.1.
As for `CCCCCCCCCCCCCCCCOCC(CP(=O)([O-])OCC[n+]1ccccc1)OC` (stereo not drawn), the values for the IC50 in test [1] and in test [3] were 7.7 µM and 2.2 µM, respectively. In addition, in test [2], the Ratio amounted to 3.5.
For `CCCCCCCCCCCCCCCCCCOCC(COP(=O)([O-])OCC[N+](C)(C)C)OC` (stereo not drawn) [EDELFOSINE], in that order: 4 µM, 0.92 µM and 4.3.
With `CCCCCCCCCCCCCCCCOCC(COP(=O)(O)OCCNC(C)(C)C)OCC` (stereo not drawn), the IC50 in test [1] was 10 µM; in test [3], over 5 µM.
Take `CCCCCCCCCCCCCCCCCCSCC(COP(=O)([O-])OCC[N+](C)(C)C)OC` (stereo not drawn): the IC50 in test [1] worked out at 3.8 µM; in test [3], 0.49 µM. In test [2], the Ratio came out at 7.8.
For `CCCCCCCCCCCCCCCCOCC(C[n+]1ccccc1)OCC.[Br-]` (stereo not drawn), in that order: 1.1 µM, 0.21 µM and 5.2.
For `CCCCCCCCCCCCCCCCCCOCC(COP(=O)([O-])OCC[N+](C)(C)C)OCC` (stereo not drawn), in that order: 3 µM, 0.27 µM and 11.1.
Taken in the same sequence, the figures for `CCCCCCCCCCCCCCCCOCC(C[N+]1(CO)CCCCC1)OCC.[I-]` (stereo not drawn) were 2.4 µM, 0.3 µM and 8.
As for `CCCCCCCCCCCCCCCCOCC(CO)OCC` (stereo not drawn), the results for the IC50 in test [1] and in test [3] were over 20 µM and over 5 µM, respectively.
Regarding `CCCCCCCCCCCCCCCCCCSCC(C[N+](C)(C)CCCO)OC.[I-]` (stereo not drawn), the concentration for half-maximal inhibition (IC50) was found to be 4 µM in test [1] and 0.41 µM in test [3]. The Ratio in test [2] came out at 9.8.
Taken in the same sequence, the figures for `CCCCCCCCCCCCCCCCOCC[N+](C)(C)CCO.[I-]` were 6 µM, 0.38 µM and 15.6.
Regarding `CCCCCCCCCCCCCCCCOCC[N+](C)(C)CCCO.[I-]`, the 50% inhibitory concentration (IC50) in test [1] worked out at 1.5 µM; in test [3], 0.24 µM. The Ratio in test [2] came to 6.1.
Consider `CCCCCCCCCCCCCCCCOCC(COP(=O)(O)OCCNC(C)C)OCC` (stereo not drawn), for which the values for the IC50 in test [1] and in test [3] were 7 µM and over 5 µM, respectively.
Take `CCCCCCCCCCCCCCCCCC(=O)NCCOP(=O)([O-])OCC[N+](C)(C)C`: the IC50 amounted to 19.3 µM in test [1] and 0.28 µM in test [3]. In test [2], the Ratio worked out at 68.7.
For `CCCCCCCCCCCCCCCCSCC(C[N+](C)(C)CC(O)CO)OC.[Br-]` (stereo not drawn), the IC50 was 2 µM in test [1] and 0.49 µM in test [3]. Also, the Ratio in test [2] turned out to be 4.1.
Taken in the same sequence, the figures for `CCCCCCCCCCCCCCCCSCCOP(=O)([O-])OCC[N+](C)(C)C` were 7.6 µM, 0.28 µM and 27.1.
For `CCCCCCCCCCCCCCCCOCC(COP(=O)([O-])OCC[n+]1ccccc1)OCC` (stereo not drawn), in that order: 8.1 µM, 4.7 µM and 1.7.
Take `CCCCCCCCCCCCCCCCOCC(CN(C)CCO)OC` (stereo not drawn): the half-maximal inhibitory concentration (IC50) in test [1] was found to be 3.2 µM; in test [3] it was 2.1 µM. Moreover, in test [2], the Ratio is 1.5.
For `CCCCCCCCCCCCCCCCOCC(C[N+](C)(C)C)OC.[Br-]` (stereo not drawn), in that order: 1.1 µM, 0.52 µM and 2.1.
For `CCCCCCCCCCCCCCCCCC(=O)NCC(COP(=O)([O-])OCC[N+](C)(C)C)OC` (stereo not drawn), in that order: 14.2 µM, 0.3 µM and 47.3.
For `CCCCCCCCCCCCCCCCSCC(C[N+](C)(C)CCO)OC.[Br-]` (stereo not drawn), in that order: 2.1 µM, 0.37 µM and 5.7.
On to `CCCCCCCCCCCCCCCCSCC(COP(=O)([O-])OCC[N+](C)(C)C)OCC` (stereo not drawn), for which the 50% inhibitory concentration (IC50) in test [1] turned out to be 4.1 µM; in test [3], 0.7 µM. For the same compound, in test [2], the Ratio came to 5.9.
For `CCCCCCCCCCCCCCCC(=O)NCC(COP(=O)([O-])OCC[N+](C)(C)C)OC` (stereo not drawn), in that order: 24.7 µM, 0.93 µM and 26.6.
Taken in the same sequence, the figures for `CCCCCCCCCCCCCCCCCCS(=O)(=O)CC(COP(=O)([O-])OCC[N+](C)(C)C)OCC` (stereo not drawn) were 9 µM, 1.2 µM and 7.5.
Taken in the same sequence, the figures for `CCCCCCCCCCCCCCCCCCOCC[N+](C)(C)CC(O)CO.[I-]` (stereo not drawn) were 2.9 µM, 0.2 µM and 14.5.
As to `CCCCCCCCCCCCCCCC(=O)NCC(COP(=O)([O-])OCC[N+](C)(C)C)OCC` (stereo not drawn), the results for the IC50 in test [1] and in test [3] were 19 µM and 0.46 µM, respectively. Also, the Ratio in test [2] worked out at 41.3.
Turning to `CCCCCCCCCCCCCCCCSCC(C[N+](C)(C)C)OC.[Br-]` (stereo not drawn), the IC50 in test [1] turned out to be 5.3 µM; in test [3] it was 0.39 µM. Further, the Ratio in test [2] is recorded as 13.4.
